TAG inh: inhibitors of triacylglycerol accumulation; inhibition, % at 12.5 µM; 0.66% of 230,000 active; H9c2 cells, Nile Red lipid (TAG) fluorescence; cells loaded with 200 µM oleic acid;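 active = pattern-corrected inhibition of lipid staining of at least 50% with the nuclear-stain viability signal not falling by more than 50%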
SMARCA2 activ: activators of SMARCA2 function. MG213 cells, MMTV-luciferase reporter, dexamethasone, overnight. 1% of 370,000 active. AID 652017. activation, % at 9.1 µM; in the data active = activation above about 7.8%
Efflux pump mplx: blocks antifungal efflux pumps in multiplex yeast assay. S. cerevisiae Candida pump triplex, Nile Red efflux. inhibition, % at 10 µM. 0.44% of 330,000 active;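 active = plate passing quality check with inhibition over a set limit, or well fluorescence over plate mean plus 4 SD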;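 note: Nile Red retained in pooled yeast measured as flow cytometry median fluorescence; higher means more Nile Red kept so more efflux inhibition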
AHR act: human AHR activation | P35869 | AHR-responsive luciferase reporter cells, luminescence | activation, % at 5 µM | 2.5% of 320,000 active; in the data active = activation above about 47%
Target sequence (P35869 whole entry, looked up): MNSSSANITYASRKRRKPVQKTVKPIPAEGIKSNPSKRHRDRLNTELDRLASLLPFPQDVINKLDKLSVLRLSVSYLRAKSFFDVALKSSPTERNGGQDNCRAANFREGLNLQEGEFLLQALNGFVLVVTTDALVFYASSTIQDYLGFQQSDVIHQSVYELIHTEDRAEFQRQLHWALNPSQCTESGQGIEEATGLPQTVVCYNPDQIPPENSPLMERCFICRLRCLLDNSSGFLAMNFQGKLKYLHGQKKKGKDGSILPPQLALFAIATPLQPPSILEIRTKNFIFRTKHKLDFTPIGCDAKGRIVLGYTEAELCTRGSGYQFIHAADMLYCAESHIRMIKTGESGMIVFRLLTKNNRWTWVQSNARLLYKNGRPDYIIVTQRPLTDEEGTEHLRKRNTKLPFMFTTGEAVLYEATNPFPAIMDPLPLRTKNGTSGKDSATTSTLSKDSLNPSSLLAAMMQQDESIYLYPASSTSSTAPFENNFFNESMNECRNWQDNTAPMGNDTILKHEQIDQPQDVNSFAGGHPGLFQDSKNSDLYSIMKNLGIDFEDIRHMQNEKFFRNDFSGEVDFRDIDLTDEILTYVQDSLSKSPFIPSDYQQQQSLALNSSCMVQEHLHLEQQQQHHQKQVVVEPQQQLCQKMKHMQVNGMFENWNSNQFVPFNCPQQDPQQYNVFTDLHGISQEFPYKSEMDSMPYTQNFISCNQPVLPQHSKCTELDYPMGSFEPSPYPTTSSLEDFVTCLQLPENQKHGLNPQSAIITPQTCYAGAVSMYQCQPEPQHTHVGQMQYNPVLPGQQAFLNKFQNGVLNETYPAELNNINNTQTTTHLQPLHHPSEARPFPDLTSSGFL
Tb MetRS inh: Trypanosoma brucei MetRS inhibition; purified T. brucei MetRS, ATP depletion, Kinase-Glo luminescence; inhibition, % at 11.9 µM; 0.4% of 360,000 active; AID 624268;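 active = inhibition above a per-plate cutoff of the control wells' mean inhibition plus 3 SD, cut at about 5.5% in these data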
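Assay system: T. brucei methionyl-tRNA synthetase, purified | Medium: HEPES buffer with MgCl2, KCl, DTT, spermine, BSA, pyrophosphatase | Compound: 11.9 µM single point | Incubation: 15 min enzyme-compound preincubation, 2 h reaction, 10 min detection, 25 °C | Measured by: Kinase-Glo luciferase luminescence reporting remaining unconsumed ATP | Measure: % inhibition normalized to control-well medians | Replication: Singlicate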
Cmpd fluor yeast: counter-screen for efflux pump inhibitors: compound fluorescence. fluorescence ratio to DMSO, % at 10 µM. S. cerevisiae AD/pABC3, flow cytometry. 4% of 1,700 active. shares compounds with Efflux pump mplx;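 active = fluorescence ratio to DMSO above its plate's cutoff, the plate mean ratio plus 5 SD, cut at about 210% in these data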;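 note: unstained yeast with no Nile Red so the signal is compound autofluorescence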
CaMdr1 efflux inh: blocks the Candida albicans Mdr1 efflux pump in yeast; shares compounds with Efflux pump mplx; AID 588518; S. cerevisiae AD/CaMDR1, Nile Red efflux, flow cytometry; inhibition, % at 10 µM; 1% of 1,700 active; in the data active = inhibition above about 26%;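 note: higher means more Nile Red retained so more efflux inhibition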
Cdr2 pump inh: Candida Cdr2 efflux pump inhibition. S. cerevisiae AD/CaCDR2, Nile Red retention, flow cytometry. 4% of 1,700 active. AID 588520. Nile Red retention ratio vs DMSO, % at 10 µM. shares compounds with Efflux pump mplx; in the data active = Nile Red retention ratio vs DMSO above about 190%;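 note: higher ratio means more blocking of Cdr2 efflux of the dye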
Cdr1 pump inh: blocks the Candida albicans Cdr1 efflux pump in yeast. AID 588522. 1% of 1,700 active. shares compounds with Efflux pump mplx. inhibition, % at 10 µM. S. cerevisiae AD/CaCDR1, Nile Red efflux, flow cytometry;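 active = inhibition above the screen-wide mean plus twice its standard deviation, cut at about 32% in these data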
Numbers stand for hits; 0 = inactive; - = not tested or not shown. An excerpt weighted towards active compounds, which were near 4.1% of everything screened.

SMILES	TAG inh	SMARCA2 activ	Efflux pump mplx	AHR act	Tb MetRS inh	Cmpd fluor yeast	CaMdr1 efflux inh	Cdr2 pump inh	Cdr1 pump inh
CC(C)(C)c1ccc(OCCOc2ccc(C(C)(C)C)cc2NC=O)c(NC=O)c1	-	0	0.6	0	0	0	0	0	0
CCCCCCCCN1C(=O)[C@@H](CC(=O)N2CCN(C(=O)c3ccco3)CC2)C[C@@]2(C(=O)OC)C1=C[C@H](COCc1ccccc1)O[C@@H]2C	-	0	-	-	-	-	-	-	-
Cc1ccc2oc(C(=O)N3CCC(O)(c4cccc(C(F)(F)F)c4)CC3)c(C)c2c1	0	0	0.5	0	0	0	0	0	0
O=C(Nc1ccccc1)c1cccc(C(=O)Nc2ccccc2)n1	0	0	0	0	0	-	-	-	-
Cc1cc(C)c2c(N)c(C(=O)NN3CC(=O)N(c4ccccc4F)CC3=O)sc2n1	-	0	0.8	0	0	0	0	0	0
CCC(C)N(C(=O)Cn1nnc(-c2ccc(F)cc2)n1)C1CCS(=O)(=O)C1 (stereo unspecified)	0	0	0.5	0	0	0	0	0	0
COC(=O)c1cc(-c2ccc(OC)c(OC)c2)c(=O)n2c1CCC2	-	0	-	-	-	-	-	-	-
Cc1cc(C(F)(F)F)cc(NNC(=O)NC(=O)c2ccc(Cl)cc2)n1	0	0	1.3	0	0	0	0	0	0
CC1(C)CC(=O)C2=C(C1)NC(=O)NC2c1ccc(Cl)cc1 (stereo unspecified)	-	0	0	0	0	-	-	-	-
O=C1OCC2=Nc3cccc4cccc(c34)N12	-	0	-	-	-	-	-	-	-
Cc1occc1-c1nnc(SCC(=O)Nc2ccc3ncccc3c2)n1-c1ccccc1	-	0	-	-	-	-	-	-	-
Cc1ccc(C(=O)N2CCC(Oc3cccnc3)CC2)cc1	-	0	-	-	-	-	-	-	-
Cc1ccccc1S(=O)(=O)Nc1nc2ccccc2nc1N1CCc2ccccc2C1	-	0	7.5	0	0	0	0	0	0
COc1ccc(Cn2c(-c3ccccc3)nc3c(c(=O)c4ccccc4n3C)c2=O)cc1	-	0	1.1	0	0	0	0	0	0
Cc1ccc(CN=Cc2[nH]c3ccc(Br)c(Cl)c3c2O)cc1	-	0	0	0	0	-	-	-	-
Cc1ccc(C)c(C(=O)COC(=O)c2ccc(C)c(S(=O)(=O)N3CCOCC3)c2)c1	0	0	1.1	0	0	0	0	0	0
CCN(CC)S(=O)(=O)c1ccc(C(=O)OCC(=O)NCCN2C(=O)CSC2=O)cc1	0	0	0	0	0	0	0	0	0
CCOC(=O)c1sc2nc3c(SCC(=O)O)cc(C(=O)c4ccccc4O)cn3c(=O)c2c1C	0	0	1.5	0	0	0	0	0	0
CCn1c(=O)c2ccccc2n(Cc2ccc([N+](=O)[O-])cc2)c1=O	-	0	0.6	0	0	0	0	0	0
c1ccc(Nc2nc(-c3ccncc3)nc3ccccc23)cc1	-	0	0	0	0	-	-	-	-
Cc1cccc(NC(=O)Nc2ccccc2C(=O)N2CCCC2)c1	-	0	-	-	-	-	-	-	-
Cc1cc(C)cc(NC(=O)C2(C(=O)C3CC3)CC(c3ccccc3C(F)(F)F)=NO2)c1 (stereo unspecified)	-	0	-	-	-	-	-	-	-
O=C(CCCOc1ccccc1)Nc1ccccc1C(F)(F)F	-	0	10	0	0	0	0	0	0
CCOC(=O)C1C(=O)C=C(/C=C/c2ccc(N(C)C)cc2)CC1c1ccccc1 (stereo unspecified)	-	0	0.6	0	0	588.3	0	0	0
O=C(CCl)Nc1ccc2c(c1)OCO2	0	0	1.2	0	0	0	0	0	0
SMILES	TAG inh	SMARCA2 activ	Efflux pump mplx	AHR act	Tb MetRS inh	Cmpd fluor yeast	CaMdr1 efflux inh	Cdr2 pump inh	Cdr1 pump inh
Cc1cccc(Nc2cc(=O)[nH]c(=O)[nH]2)c1	-	0	6.5	0	0	0	0	0	0
C=CCNC(=S)Nc1cccc2ccccc12	-	0	0	0	0	-	-	-	-
COc1ccc2c(c1)CCCN2C(=O)C1CCCN(S(=O)(=O)c2cc(OC)ccc2OC)C1 (stereo unspecified)	-	0	-	-	-	-	-	-	-
O=C(N/N=C/c1ccccn1)c1cc(-c2ccccc2Cl)n[nH]1	0	0	0	0	0	-	-	-	-
CN(C)c1ccc(/C=C/c2nc3ccccc3s2)cc1	0	0	0.6	0	0	0	0	0	0
O=C(NCC1CCN(C(=O)C(=O)c2cc3ccccc3o2)CC1)c1ccncc1	-	0	-	-	-	-	-	-	-
CCC(=O)Nc1ccc(C(=O)CSc2nc(N)cc(N)n2)cc1	0	0	0	0	0	-	-	-	-
Cc1ccc(NC(=O)OC2CC3CC2[C@H]2CCCCN2C3)cc1C (stereo partly specified)	-	0	-	-	-	-	-	-	-
NC(=O)c1nsc(C(=O)N(c2ccccc2)C(C(=O)NCc2ccc(F)cc2)c2ccco2)c1N (stereo unspecified)	-	0	0.5	0	0	0	0	0	0
O=C(O)CC(Sc1ccc(Cl)cc1)C(=O)Nc1ccccc1 (stereo unspecified)	-	0	-	-	-	-	-	-	-
CS(=O)(=O)c1ccc(Cl)c(NC(=O)c2cccc(Br)c2)c1	-	0	5.8	0	0	0	0	0	0
CCCCCCC12C(=Cc3cc4c(cc31)OCCO4)c1cc(OC)c(OC)cc1C(CC(=O)O)N2C(=O)OC (stereo unspecified)	-	0	-	-	-	-	-	-	-
CCOC(=O)c1nnn(CC(=O)Nc2ccccc2)c1C(=O)OCC	-	0	0	0	0	-	-	-	-
CCOC(=O)c1nc(Nc2ccccc2C)c2ccccc2n1	0	0	0.9	0	0	0	0	0	0
O=C(Cn1c(=O)oc2ccccc21)Nc1ccccc1N1CCOCC1	0	0	0	0	0	-	-	-	-
CC(C)(C)OC(=O)NCc1ccccc1/C=C/S(=O)(=O)NC1CCCC1	-	0	-	-	-	-	-	-	-
O=C(COC(=O)CCN1C(=O)/C(=C\C=C\c2ccccc2)SC1=S)Nc1cc(F)ccc1F	-	0	0.8	0	0	0	0	0	0
CCN(CC)CCNC(=O)C12CC3CC(CC(C3)C1)C2	0	0	0	0	0	-	-	-	-
Cc1occc1C(=O)NCc1cccc(CNC(=O)c2ccoc2C)c1	0	-	0.3	0	0	0	0	0	0
CNS(=O)(=O)/C=C/c1ccccc1CCNC(=O)OC(C)(C)C	-	0	-	-	-	-	-	-	-
Cc1noc(C)c1COc1ccccc1C(=O)N1CCN(c2cccc(C(F)(F)F)c2)CC1	0	0	1.1	0	0	0	0	0	0
O=C(Cc1ccccc1F)Nc1cc(S(=O)(=O)N2CCOCC2)ccc1N1CCOCC1	0	0	0	0	0	-	-	-	-
COc1ccc(OC)c(-c2csc(NC(=O)CN3C(=O)C4CCCCC4C3=O)n2)c1 (stereo unspecified)	0	0	0.4	0	0	0	0	0	0
Cc1ccccc1OCc1nc2c3c(ncn2n1)-c1ccccc1CC31CCCC1	-	0	34	0	0	0	0	0	0
COc1ccc(-n2cc(-c3ccccc3)c3c(NN4CCOCC4)ncnc32)cc1	0	0	2.5	0	0	0	0	0	0
N/C(=N\OC(=O)Cc1cccs1)c1ccc(Cl)cc1	0	0	0	0	0	0	0	0	0
COc1ccc(-c2csc(NC(CO)c3nc4ccccc4n3CCOCCO)n2)cc1 (stereo unspecified)	0	0	0	0	0	-	-	-	-

Compound activity (PubChem)
